Laboratory results: ChEMBL document CHEMBL1165859, “Synthesis, antiproliferative, acute toxicity and assessment of antiandrogenic activities of some newly synthesized steroidal lactams” (Eur J Med Chem, 2010)
Calls of active or inactive are those of the source. The rule behind the calls is not given here.

Legend:
[1] = test system: DU-145; assay: Antiproliferative activity against human DU145 cells assessed as growth inhibition at 1 ug/mL after 48 hrs by MTT assay relative to control; type: functional; conditions: for inhibition of growth at 1 µg/mL: DU-145, 48 h, read-out: GI
Outline: (§1)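 DU-145 cells grown in DMEM with 10% heat-inactivated FBS and streptomycin/penicillin at 37 °C, 5% CO2. Cells seeded at 5×10³/well and left to attach 24 h. Compounds in ethanol, final 0.01, 0.5, 1.0, 2.0 and 5.0 µg/mL, given in triplicate for 48 h. MTT added for 4 h, formazan dissolved in DMSO, A570 read. Viability is A(test)/A(control)×100, mean ± SEM of 3 experiments. IC50 taken from a linear log dose–response fit.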

[2] = test system: DU-145; assay: Antiproliferative activity against human DU145 cells assessed as growth inhibition after 48 hrs by MTT assay; type: functional, cell-based; conditions: DU-145, 48 h; outline: as §1
[3] = test system: DU-145; assay: Antiproliferative activity against human DU145 cells assessed as growth inhibition at 5 ug/mL after 48 hrs by MTT assay relative to control; type: functional; conditions: for inhibition of growth at 5 µg/mL: DU-145, 48 h, read-out: GI; outline: as §1
[4] = test system: Rattus norvegicus; assay: Antiandrogenic activity in Sprague-Dawley rat assessed as increase of serum testosterone level at 40 mg/kg, ip equimolar dose of finasteride after 6 hrs by ELISA; type: functional
Outline: (§2)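 Intact male Sprague Dawley rats (200–250 g), 5 per group. Compounds suspended in olive oil:ethanol (95:5), single intraperitoneal dose equimolar to 40 mg/kg finasteride; controls received vehicle alone. Blood taken by cardiac puncture under diethyl ether anaesthesia 6 h after dosing. Serum testosterone measured by competitive ELISA (T-antibody-coated wells, HRP-T conjugate, 4 h at 37 °C, H2O2 substrate 20 min, H2SO4 stop) at 450 nm. Results are mean ± SEM.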

[5] = test system: DU-145; assay: Antiproliferative activity against human DU145 cells assessed as growth inhibition at 2 ug/mL after 48 hrs by MTT assay relative to control; type: functional; conditions: for inhibition of growth at 2 µg/mL: DU-145, 48 h, read-out: GI; outline: as §1
[6] = test system: DU-145; assay: Antiproliferative activity against human DU145 cells assessed as growth inhibition at 0.01 ug/mL after 48 hrs by MTT assay relative to control; type: functional; conditions: for inhibition of growth at 0.01 µg/mL: DU-145, 48 h, read-out: GI; outline: as §1
[7] = test system: DU-145; assay: Antiproliferative activity against human DU145 cells assessed as growth inhibition at 0.5 ug/mL after 48 hrs by MTT assay relative to control; type: functional; conditions: for inhibition of growth at 0.5 µg/mL: DU-145, 48 h, read-out: GI; outline: as §1
[8] = Cytotoxicity against Balb/C mouse macrophages assessed as cell viability after 24 hrs by MTT assay; type: cell-based; conditions: Macrophage
[9] = Cytotoxicity against Balb/C mouse macrophages assessed as cell viability at 5 ug/ml after 24 hrs by MTT assay; type: cell-based, Macrophage; conditions: read-out: Activity
[10] = test system: Rattus norvegicus; assay: Antiandrogenic activity in ip dosed Sprague-Dawley rat assessed as increase of serum testosterone level after 6 hrs by ELISA (reference value: 0.742 +/- 0.07 ng/ml); type: functional; outline: as §2

Compound	inhibition of growth at 1 µg/mL [1] [%]	IC50 [2] [µM]	inhibition of growth at 5 µg/mL [3] [%]	Activity [4]	inhibition of growth at 2 µg/mL [5] [%]	inhibition of growth at 0.01 µg/mL [6] [%]	inhibition of growth at 0.5 µg/mL [7] [%]	growth inhibition (GI) [1]	growth inhibition (GI) [6]	growth inhibition (GI) [7]	LC50 [8] [µM]	growth inhibition (GI) [3]	Activity ([4]; route intraperitoneal) [ng/mL]	growth inhibition (GI) [5]	viability at 24 h, 5 ug/ml [9] [%]	Activity [10] [ng/mL]
C[C@]12CC[C@H](OC(=O)c3ccc(O)cc3)CC1=CC[C@@H]1[C@@H]2CC[C@]2(C)NC(=O)CC[C@@H]12	59.2	5.7	69.5	Active	65.6	30.7	51.4	–	–	–	–	–	–	–	–	–
C[C@]12CC[C@H](OC(=O)Cc3ccccc3)CC1=CC[C@@H]1[C@@H]2CC[C@]2(C)NC(=O)CC[C@@H]12	–	7.1	73.1	Active	48.3	–	–	inactive	inactive	inactive	26	–	–	–	–	–
C[C@]12CC[C@H](OC(=O)CCl)CC1=CC[C@@H]1[C@@H]2CC[C@]2(C)NC(=O)CC[C@@H]12	–	–	–	–	–	–	–	inactive	inactive	inactive	–	inactive	0.82	inactive	6	–
C[C@]12CC[C@H](OC(=O)c3ccc(Cl)cc3)CC1=CC[C@@H]1[C@@H]2CC[C@]2(C)NC(=O)CC[C@@H]12	42.2	8.3	67.6	Active	49.4	19	27.9	–	–	–	–	–	–	–	6	–
Cc1ccc(C(=O)O[C@H]2CC[C@@]3(C)C(=CC[C@@H]4[C@@H]3CC[C@]3(C)NC(=O)CC[C@@H]43)C2)cc1	40.7	7.5	77	Active	68.1	21.6	29.5	–	–	–	–	–	–	–	–	–
C[C@]12CC[C@H](OC(=O)c3ccc([N+](=O)[O-])cc3)CC1=CC[C@@H]1[C@@H]2CC[C@]2(C)NC(=O)CC[C@@H]12	57.9	5.2	88.9	Active	73.5	33.9	41.4	–	–	–	–	–	–	–	–	–
C[C@]12CC[C@H](OC(=O)COc3ccccc3)CC1=CC[C@@H]1[C@@H]2CC[C@]2(C)NC(=O)CC[C@@H]12	–	–	–	Active	–	–	–	inactive	inactive	inactive	–	inactive	–	inactive	–	–
C[C@]12CC[C@H](O)CC1=CC[C@@H]1[C@@H]2CC[C@]2(C)NC(=O)CC[C@@H]12	–	–	–	Active	–	–	–	inactive	inactive	inactive	–	inactive	–	inactive	–	–
C[C@]12CC[C@H](OC(=O)c3ccccc3)CC1=CC[C@@H]1[C@@H]2CC[C@]2(C)NC(=O)CC[C@@H]12	38.8	9.5	63.6	Active	45	28.1	35.7	–	–	–	–	–	–	–	–	–
COc1ccc(C(=O)O[C@H]2CC[C@@]3(C)C(=CC[C@@H]4[C@@H]3CC[C@]3(C)NC(=O)CC[C@@H]43)C2)cc1	21.3	15.1	43	–	33.9	17.4	25.2	–	–	–	–	–	1.05	–	–	–
CC(C)(C)NC(=O)[C@H]1CC[C@H]2[C@@H]3CC[C@H]4NC(=O)C=C[C@]4(C)[C@H]3CC[C@]12C [FINASTERIDE]	16.5	3.9	78.5	–	36	5	8.83	–	–	–	–	–	–	–	–	1.26
C[C@]12CC[C@H](OC(=O)c3ccc(N)cc3)CC1=CC[C@@H]1[C@@H]2CC[C@]2(C)NC(=O)CC[C@@H]12	45	7.1	82.4	Active	48	30.5	43.4	–	–	–	–	–	–	–	–	–
